The target of experiment [1] is T1, Estrogen receptor (Homo sapiens) (UniProt P03372).
T1 sequence (whole entry): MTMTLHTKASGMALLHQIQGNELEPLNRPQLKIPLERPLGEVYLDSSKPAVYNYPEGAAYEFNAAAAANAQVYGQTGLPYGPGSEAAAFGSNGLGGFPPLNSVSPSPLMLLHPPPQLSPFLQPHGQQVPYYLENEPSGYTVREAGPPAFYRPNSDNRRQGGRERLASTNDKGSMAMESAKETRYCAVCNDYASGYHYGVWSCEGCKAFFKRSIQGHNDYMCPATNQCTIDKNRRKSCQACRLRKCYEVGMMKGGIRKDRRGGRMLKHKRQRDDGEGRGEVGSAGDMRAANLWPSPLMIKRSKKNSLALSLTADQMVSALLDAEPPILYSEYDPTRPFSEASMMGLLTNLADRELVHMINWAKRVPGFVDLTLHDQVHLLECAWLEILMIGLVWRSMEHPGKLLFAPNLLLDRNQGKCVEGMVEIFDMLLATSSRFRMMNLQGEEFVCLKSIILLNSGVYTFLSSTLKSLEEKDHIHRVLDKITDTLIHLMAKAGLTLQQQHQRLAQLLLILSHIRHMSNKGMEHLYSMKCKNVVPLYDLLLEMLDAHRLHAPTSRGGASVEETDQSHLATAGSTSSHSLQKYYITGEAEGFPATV
Nature of the experiment: Agonist activity at ERalpha expressed in human HEK293 cells assessed as induction of estrogenic response at 10 to 100 ug/mL by luciferase reporter gene assay relative to 17beta estradiol. The format is functional, cell-based. In general terms: Reporter assays use an easily measured gene product as a stand-in for the process of interest.

Experiment [2] addresses Estrogen receptor beta (Homo sapiens) (UniProt Q92731). Nature of the experiment: Agonist activity at ERbeta expressed in human HEK293 cells assessed as induction of estrogenic response at 10 to 100 ug/mL by luciferase reporter gene assay relative to 17beta estradiol. Type of experiment: functional, cell-based.
Experiment [3] can be described thus: Superoxide scavenging activity by chemiluminescence assay. Summed up: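 Cell-free xanthine oxidase system in PBS pH 7.4 with a serial dilution of sample. Added hypoxanthine (final 1 mM), lucigenin (0.1 mM), and either buffer or SOD (10 U/mL); started with xanthine oxidase (10 mU/mL). Chemiluminescence read each minute for 15 min. Activity taken from the SOD-inhibitable signal. Uric acid formation at 290 nm checked for direct xanthine oxidase effects.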

The nature of experiment [4]: Inhibition of luminol-induced chemiluminescence of reactive oxygen metabolites in opsonized zymosan-induced human PMNC by chemiluminescence assay. The format is functional. An outline of the steps:
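PMNs from buffy coats of healthy volunteers, isolated on Ficoll-Hypaque and suspended in HBSS. Cells were mixed with a dilution range of sample plus luminol (0.1 mM), then activated with human-serum-opsonized zymosan (0.8 mg/mL). Luminescence read every 2 min over 30 min. Inhibition calculated from maximum peak levels against a control of cells, luminol and buffer.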

≈ marks a conversion by molar mass, not a printed value.

Consider four molecules from ChEMBL document CHEMBL1150643, “Bioactive constituents of Cedrelopsis microfoliata” (J Nat Prod, 2002).

Sequence of Estrogen receptor beta (Homo sapiens) (Q92731 whole entry): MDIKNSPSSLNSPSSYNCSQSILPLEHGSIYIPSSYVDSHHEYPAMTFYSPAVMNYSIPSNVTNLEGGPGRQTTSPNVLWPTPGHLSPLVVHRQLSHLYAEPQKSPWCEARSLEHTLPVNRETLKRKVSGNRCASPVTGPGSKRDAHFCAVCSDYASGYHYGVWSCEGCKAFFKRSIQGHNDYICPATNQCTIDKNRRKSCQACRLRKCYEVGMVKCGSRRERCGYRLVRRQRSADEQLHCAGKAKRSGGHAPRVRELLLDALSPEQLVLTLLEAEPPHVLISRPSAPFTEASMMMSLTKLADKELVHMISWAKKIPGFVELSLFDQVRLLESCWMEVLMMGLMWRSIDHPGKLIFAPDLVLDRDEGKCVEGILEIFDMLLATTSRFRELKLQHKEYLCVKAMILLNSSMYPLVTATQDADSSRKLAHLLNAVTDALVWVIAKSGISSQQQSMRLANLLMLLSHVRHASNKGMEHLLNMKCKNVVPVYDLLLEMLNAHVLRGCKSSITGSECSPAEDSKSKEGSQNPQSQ

`COc1c(O)c(CC=C(C)C)c(O)c2c1O[C@@H](c1ccccc1)CC2=O`: the Activity in experiment [1] and in experiment [2] was 20% throughout.

For the molecule `COc1c(O)c(CC=C(C)C)c2c(c1O)C(=O)C[C@@H](c1ccccc1)O2` [AGRANDOL], the Activity in experiment [1] and in experiment [2] was 20% throughout. The IC50 was determined as 3 µg/mL (≈ 8.46 µM) in experiment [3] and 3.2 µg/mL in experiment [4].

As for `CC1(C)C=Cc2c(c(O)cc3oc(=O)ccc23)O1` [CEDRECOUMARIN A], the Activity in experiment [1] and in experiment [2] was 20% in each case. Moreover, the IC50 came to 0.2 µg/mL (≈ 0.819 µM) in experiment [3] and 13 µg/mL in experiment [4].

Consider `CO[C@]1(CC=C(C)C)C(=O)[C@@](O)(C(=O)/C=C/c2ccccc2)C(=O)C(CC=C(C)C)=C1O` [MICROFOLIAN], for which the IC50 in experiment [3] amounted to 3 µg/mL (≈ 6.84 µM); in experiment [4], 4 µg/mL.

Usually IC50 stands for the concentration that gives 50% inhibition.
